UBC9 SUMO inh = SUMOylation inhibition. HTRF SUMOylation assay, SAE1/SAE2 + UBC9, in vitro. P63279. inhibition, % at 35 µM. AID 2006. actives 0.36% (n = 290,000); in the data active means inhibition above about 50%, passing the limit was not always enough
Target sequence (P63279 whole entry, looked up): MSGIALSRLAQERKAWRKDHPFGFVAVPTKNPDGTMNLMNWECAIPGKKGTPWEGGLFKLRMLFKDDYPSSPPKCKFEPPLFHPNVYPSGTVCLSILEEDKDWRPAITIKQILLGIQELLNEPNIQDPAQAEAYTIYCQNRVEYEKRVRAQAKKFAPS
VIM-2 inhibitor = inhibitors of Pseudomonas aeruginosa VIM-2 metallo-beta-lactamase; purified VIM-2, nitrocefin hydrolysis, epi-absorbance fluorescence; inhibition, % at 5.6 µM; actives 0.89% (n = 290,000); AID 1527;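 active means inhibition above the mean of all tested compounds plus 3 SD, cutoff set per screening run, cut at about 7.5% in these data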;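 further: red hydrolysis product quenches plate fluorescence so inhibitors raise well fluorescence; 0% = enzyme with DMSO and 100% = DMSO without enzyme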
FID counter = fluorescent intercalator displacement, NS3 helicase counter-screen; actives 0.17% (n = 290,000); DNA fluorescent intercalator displacement, fluorescence; inhibition, % at 7.9 µM; AID 1845; in the data active means inhibition above about 37%;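 further: 0% = vehicle and 100% = reference compound; higher means more ethidium bromide displaced from hairpin DNA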
HCV NS3 hel inh = inhibitors of Hepatitis C virus NS3 helicase. NS3 helicase DNA unwinding, Cy5 molecular beacon fluorescence. inhibition, % at 10.9 µM. actives 0.56% (n = 290,000). AID 1800;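 active means inhibition above the mean of all tested compounds plus 3 SD, set per campaign, cut at about 35% in these data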;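 further: 0% = DMSO wells and 100% = thioflavine S control wells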
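Assay system: hepatitis C virus NS3 helicase domain fragment enzyme. Also added: annealed dual-labelled DNA beacon duplex, ATP-started. Timing: 1 h reaction at 25 °C, ATP-initiated. Technique: Cy5 fluorescence at 0 and 60 min, beacon hairpin quenching. Evaluation: % inhibition of unwinding. Replication: one well per compound.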
IMP-1 inh = blocks Pseudomonas aeruginosa IMP-1 metallo-beta-lactamase. purified IMP-1, nitrocefin hydrolysis, epi-absorbance fluorescence. inhibition, % at 5.6 µM. actives 0.45% (n = 290,000);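 active means inhibition above the mean plus 3 SD of all compounds in the same screening run, cut at about 4.5% in these data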;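 further: 0% = IMP-1 with DMSO and 100% = DMSO wells lacking enzyme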
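Assay system: purified recombinant IMP-1 beta-lactamase. Input: IMP-1 0.2 nM before substrate addition. Buffer or medium: Zinc- and detergent-supplemented HEPES buffer, pH 7.1. Schedule: 25 °C, 15 min preincubation, 25 min reaction. Signal: Epi-absorbance fluorescence, 480 nm excitation, 530 nm emission. Evaluation: percent inhibition from optical density relative to buffer-blank wells.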
* hit, by the source's call; · = not tested or not shown; ! = a repeat was not active. A selection: hits, their analogues and other compounds. The true share with any hit is near 2.1%.

SMILES | UBC9 SUMO inh | VIM-2 inhibitor | FID counter | HCV NS3 hel inh | IMP-1 inh
Cc1cc(/C=C2\C(=O)NC(=O)N(Cc3ccco3)C2=O)c(C)n1-c1ccc(O)cc1 | 61.6* | -1.7 | -25.0 | 16.6 | -2.3
CCC(CO)NC(=O)C1C=C2c3cccc4[nH]cc(c34)CC2N(C)C1 (stereo unspecified) | 40.8 | 5.1 | 24.7 | -36.5 | 4.2
O=C1C(=O)c2cccc3cccc1c23 | 21.4 | -0.1 | -5.2 | 16.7 | 5.1*
O=C1NC(=O)N(Cc2ccco2)C(=O)/C1=C/C=C/c1ccco1 | 72.9* | 1.1 | -21.9 | 32.8 | -1.4
c1cncc(C2CCCCN2)c1 (stereo unspecified) | 10.4 | -1.7 | 0.1 | 2.1 | -1.4
N#Cc1c(/N=C/c2c(O)n(Cc3ccco3)c(=O)[nH]c2=O)sc2c1CCCC2 | 19.6 | -1.9 | -7.4 | 25.6 | -0.7
CNc1ccc2nc3ccccc3[n+](C)c2c1 | -21.2 | 8.0* | -114.2 | 18.2 | -8.3
O=P(O)(O)Cc1ccccc1OP(=O)(c1ccccc1)c1ccccc1 | 32.3 | 9.9* | -3.5 | 6.2 | -1.9
Cc1cc(/C=C2\C(=O)NC(=O)N(Cc3ccccc3Cl)C2=O)c(C)n1-c1ccc(C(=O)O)cc1 | 24.7 | 0.1 | -22.2 | 32.1 | -2.6
O=C1/C(=C/c2cc3c(cc2Cl)OCO3)N2CCC1CC2 | 49.5 | -0.6 | 1.2 | -4.7 | -4.5
CN1C(=O)/C(=C\c2ccc(N3CCCCCC3)cc2)C(=O)NC1=S | 11.4 | 0.1 | -4.8 | -1.9 | 0.5
CN1CCN2c3ccc(N)cc3CC3(C(=O)NC(=O)NC3=O)C2C1 (stereo unspecified) | 78.9* | 0.1 | 10.5 | 25.0 | -5.8
COc1ccc(-n2c(-c3ccccc3Br)nc3ccccc3c2=O)cc1 | 2.8 | -1.9 | -38.2 | -3.3 | -3.1
CN1CCN(c2ccc([N+](=O)[O-])c(N/N=C3\CN4CCC3CC4)c2)CC1 | -9.0 | 5.2 | 42.3* | -2.0 | -1.4
Cc1cc(/C=C2\C(=O)NC(=O)N(Cc3ccccc3)C2=O)c(C)n1-c1ccc(Cl)c(C(=O)O)c1 | 59.1* | 0.9 | -27.4 | 17.4 | -0.4
Cc1cc(N2CCCCC2)ccc1C=C1C(=O)N(C)C(=S)N(C)C1=O | 17.2 | 4.0 | -11.0 | 10.4 | 7.4*
COc1ccc(C(C)=O)cc1CC(C(=O)c1ccc(Br)cc1)N(C)C (stereo unspecified) | -13.0 | 1.8 | 1.1 | -9.4 | 6.0*
CN(C)C(Cc1ccccc1)C(=O)c1ccccc1 (stereo unspecified) | 2.3 | -1.4 | -2.4 | 0.6 | -1.1
Cc1cc(/C=C2\C(=O)NC(=O)N(Cc3ccco3)C2=O)c(C)n1-c1ccc(C(=O)O)cc1 | 14.7 | -1.4 | -25.4 | 24.5 | -4.1
C=C1C(=O)O[C@@H]2C[C@@H](C)[C@@H]3C=CC(=O)[C@@]3(C)[C@@H](OC(=O)CC(=O)O[C@H]3[C@@H]4C(=C)C(=O)O[C@@H]4C[C@@H](C)[C@@H]4C=CC(=O)[C@]43C)[C@H]12 | 54.3* | · | · | · | ·
COC(=O)C1C=C2c3cccc4[nH]cc(c34)CC2N(C)C1 (stereo unspecified) | 44.0 | 6.0 | -7.0 | 3.5 | 6.8*
O=C1NC(=O)C(CCc2ccncc2)(Cc2ccc(OCc3ccccc3)cc2)C(=O)N1 | 13.0 | -2.2 | -5.0 | 9.8 | -3.3
O=C1NC(=S)N(c2ccc(F)cc2)C(=O)/C1=C/c1ccco1 | 65.6* | -3.2 | -7.9 | 34.8 | -2.0
O=C1NC(=O)C(CCc2ccncc2)(c2ccccc2)C(=O)N1 | 20.9 | -5.1 | -1.0 | 4.2 | 6.1*
Nc1c2c(nc3sc4c(c13)CCCC4)CCCC2 | 14.7 | 12.2* | 1.8 | 7.3 | -4.4
SMILES | UBC9 SUMO inh | VIM-2 inhibitor | FID counter | HCV NS3 hel inh | IMP-1 inh
C[n+]1c2ccccc2nc2ccc(NCCO)cc21 | -9.4 | 6.8 | -104.5 | 21.5 | -5.0
Nc1c2c(nc3sc4c(c13)CCCC4)CCCCC2 | 0.0 | 0.3 | -0.6 | -3.1 | -0.7
NC(=O)CSP(=O)(c1ccccc1)c1ccccc1 | 4.7 | 0.4 | 3.4 | -3.7 | 2.8
Cc1cc(/C=C2\C(=O)NC(=O)N(c3ccc(Cl)cc3)C2=O)c(C)n1-c1sc2c(c1C#N)CCCC2 | 26.0 | 1.3 | -17.7 | 28.5 | 5.3*
CNP(=O)(Oc1ccccc1)OC12CC3CC(CC(C3)C1)C2 (stereo unspecified) | 6.5 | -0.4 | -25.5 | -10.2 | -2.8
c1cncc(C2Nc3cccc4cccc(c34)N2)c1 | 63.3*! | -0.3 | -3.5 | -9.3 | -4.7
Cc1nc2c(=O)n(C)c(=O)nc-2n(C)n1 | 103.0* | 0.4 | -1.0 | 4.2 | -3.7

Source: PubChem
